GalR3 antagonist – blocks the human galanin receptor 3. HEK293 GalR3-CNG cAMP membrane potential fluorescence; galR3 body fused to GalR1 C-terminus. O60755. inhibition, % at 3 µM. 0.44% of 360,000 active;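 active = inhibition above the screen-wide average plus 3 SD, cut at about 13% in these data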;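 also: forskolin and galanin both at EC90 stimulate the cells; cAMP rise reported by CNG channel membrane potential dye signal; 0% = forskolin plus galanin with DMSO and 100% = forskolin alone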
Target sequence (O60755 1-299 limits assumed): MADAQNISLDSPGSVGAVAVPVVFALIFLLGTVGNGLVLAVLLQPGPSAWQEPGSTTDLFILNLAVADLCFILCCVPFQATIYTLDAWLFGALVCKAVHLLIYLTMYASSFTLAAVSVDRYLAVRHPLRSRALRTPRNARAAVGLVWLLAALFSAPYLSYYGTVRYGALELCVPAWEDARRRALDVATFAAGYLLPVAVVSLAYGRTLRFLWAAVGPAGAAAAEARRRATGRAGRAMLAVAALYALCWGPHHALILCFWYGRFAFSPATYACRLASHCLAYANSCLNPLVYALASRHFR
OX1R antag-1 – blocks the human orexin 1 receptor; AID 434989; O43613; CHO/OX1R cells, Fluo-8 calcium fluorescence, orexin A; inhibition, % at 5 µM; 0.43% of 330,000 active;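 active = inhibition above its plate's threshold, mean inhibition of all tested compounds on the plate plus 3 SD, cut at about 37% in these data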;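 also: 0% = orexin A challenge wells and 100% = SB-334867-A antagonist wells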
GPR7 antag – antagonists of human GPR7 (neuropeptides B/W receptor 1) | P48145 | GPR7-expressing cells, fluorescence antagonist assay | inhibition, % at 4.4 µM | 1.1% of 290,000 active | AID 1861; in the data active = inhibition above about 16%, passing the limit was not always enough;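 also: cells stimulated with the agonist NPW; 0% = agonist with vehicle and 100% = vehicle without agonist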
Target sequence (P48145 whole entry, looked up): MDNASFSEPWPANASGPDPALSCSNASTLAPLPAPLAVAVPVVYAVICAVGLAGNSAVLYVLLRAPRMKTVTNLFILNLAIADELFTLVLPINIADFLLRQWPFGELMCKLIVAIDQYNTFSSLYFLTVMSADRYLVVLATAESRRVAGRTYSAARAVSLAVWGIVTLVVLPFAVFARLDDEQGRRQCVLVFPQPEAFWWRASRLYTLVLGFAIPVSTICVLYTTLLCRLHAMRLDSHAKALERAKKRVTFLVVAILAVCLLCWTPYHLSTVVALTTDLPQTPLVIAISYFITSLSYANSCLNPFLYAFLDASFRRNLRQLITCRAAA
CHO parental Ca – signal in parental CHO cells, OX1R antagonist counter-screen; parental CHO-K1, ATP-induced calcium, Fluo-8 fluorescence; inhibition, % at 5.6 µM; 0.63% of 330,000 active; AID 463079;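 active = inhibition above that plate's mean sample inhibition plus 3 SD, cut at about 26% in these data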;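 also: 0% = ATP-challenged DMSO wells and 100% = DMSO wells without ATP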
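Assay system: parental CHO cells; Read-out basis: percent inhibition of ATP-evoked calcium rise, normalized to controls; Benchmarks: ATP and no-ATP DMSO wells; Compound dosing: single nominal dose of 5.6 µM per compound; Signal: Fluo-8 calcium dye fluorescence; Also added: ATP as calcium-mobilizing challenge; Repeats: singlicate.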
OX1R antag-2 – OX1R (human) antagonism | O43613 | OX1R-expressing cells, FRET antagonist read-out | inhibition, % at 6.6 µM | 1.8% of 330,000 active | AID 485270; in the data active = inhibition mostly above about 38%, no sharp cut-off; inactive = mostly below about 40%;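 also: 0% = agonist challenge alone and 100% = reference antagonist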
* = called active by the depositor; · = no result shown. Shown are actives, neighbours in structure and some others; about 3.1% of the full set was active somewhere.

SMILES	GalR3 antagonist	OX1R antag-1	GPR7 antag	CHO parental Ca	OX1R antag-2
Nc1nc(N)c2nc(CNc3ccc(C(=O)NC(CCC(=O)O)C(=O)O)cc3)cnc2n1 (stereo not given)	·	-6	·	-5	61*
CC(C)(C)c1ccc2c(c1)OC(C(=O)N/N=C/c1ccc([N+](=O)[O-])o1)CO2 (stereo not given)	1	-8	-2	-2	19
Cc1sc2ncnc(N3CCC(C(=O)Nc4ccc(OC(F)F)c(Cl)c4)CC3)c2c1C	-4	17	·	-8	30*
COc1ccc(Cc2c(-c3ccc(F)cc3)nc3cc(C)c(Br)c(C)n23)c(C)c1	5	·	·	·	·
CC(=O)Nc1ccc(S(=O)(=O)c2cc(O)ccc2O)cc1	-7	·	-9	·	·
CC1CC(C)CN(C(=O)COC(=O)c2ccc([N+](=O)[O-])o2)C1 (stereo not given)	-4	-4	·	3	25
O=C(CSc1nncn1-c1cccnc1)Nc1ccccc1C(F)(F)F	-9	-20	-3	-11	18
CC(C)N1CCCC(C)(C(=O)Nc2nccc3ccccc23)C1 (stereo not given)	-5	·	·	·	·
CCc1ccccc1N1C(=O)CN(Cc2cc(OC)c(OC)c(OC)c2)C1=S	-10	-6	5	-15	37*
CCc1ccc(-c2cc(C)no2)cc1S(=O)(=O)NCCc1ccc(OC)c(OC)c1	12	7	-2	-13	43*
Cc1oc2c(c1C(=O)N1CCC(C)CC1)C(=O)c1ccccc1C2=O	3	-31	-5	-21	67*
Cc1c(C(=O)Nc2ccc3nc(N4CCOCC4)sc3c2)oc2ccccc12	-5	-11	·	-21	26
COc1ccccc1/C=C/C(=O)OCC(=O)N1CCc2ccccc21	-7	-4	·	-36	32*
CC(=O)N/N=C/c1cc(C(C)C)cc(/C=N/NC(C)=O)c1O	4	-17	-5	4	15
CCN(C(=O)COC(=O)c1ccc(Cl)cc1N)C1CCCCC1	-5	-14	-6	-5	29
O=C(NCc1cccnc1)c1cccn2c(=O)c3sccc3nc12	-1	-37	-7	-19	61*
CCn1c(SCC(=O)Nc2nc3c(s2)CCCC3)nnc1-c1ccccc1	-3	-12	-10	-26	49*
CN=C1C([N+](=O)[O-])=CC=C2C1=NC1(CCCCC1)N2O	-2	-7	-10	-4	50*
CCN(CC)S(=O)(=O)c1cc(C(=O)O)ccc1Cl	-6	-17	-8	-9	9
CCOC(=O)N1CCN(C(=O)c2cc(COc3ccc4ncccc4c3)on2)CC1	-7	22	-2	28*	12
CSc1nncn1/N=C/c1ccc2c(c1)OCO2	-4	7	-9	-4	8
CN1/C(=C\C(=O)c2cncc(Br)c2)C(C)(C)c2ccccc21	-5	37	8	39*	19
CCn1c(SCC(=O)Nc2nc3ccccc3s2)nnc1-c1ccc(OC)cc1	0	-2	-7	39*	34
CCCCC(C(=O)NC(C)c1ccccc1)C(=O)NC(C)c1ccccc1 (stereo not given)	-8	13	-15	-16	57*
CCSc1nnc(NC(=O)c2ccc(Br)s2)s1	-5	1	-11	0	9
SMILES	GalR3 antagonist	OX1R antag-1	GPR7 antag	CHO parental Ca	OX1R antag-2
CCOC(=O)C1CCCN(S(=O)(=O)c2cccc3nsnc23)C1 (stereo not given)	-1	-13	-9	-16	27
Cc1ccc(-c2cc(C(=O)N/N=C/c3ccccc3)n[nH]2)o1	-9	-17	-3	-8	20
CCCCN(C)C(=O)c1nc2ccccn2c1CN1CCN(c2ncccn2)CC1	-6	-7	-12	-16	1
Cc1ccc([C@H]2C(C(=O)O)=CC[C@@H](c3ccc(C)cc3)N2S(=O)(=O)c2ccccc2C)cc1	2	0	·	-19	45*
O=C1/C(=C/c2ccc(N3CCCC3)cc2)NC(=S)N1C1CC1	2	106*	3	58*	17
Cc1ccc2nc(-c3ccco3)c(Cc3ccccc3C(F)(F)F)n2c1	-5	·	·	·	·
Fc1ccc(-[n+]2nc(Nc3ccccc3)sc2-c2c(Cl)cccc2Cl)cc1	-3	11	3	34	30
CCC(C)(C(=O)NC1CCCC1)N(Cc1ccco1)C(=O)c1ccccn1 (stereo not given)	-6	-34	17	-9	13
CC(C)CCOC(=O)C[N+](C)(C)CCOC1CC2CCC1(C)C2(C)C (stereo not given)	-10	-25	19*	-13	5
COc1ccc(OC)c(NC(=O)CSc2ncnc3c2cnn3-c2ccccc2Cl)c1	·	52*	2	53*	45
CCOC(=O)[C@]12CCCC=C1N(Cc1ccc3c(c1)OCO3)C(=O)[C@H](CC(=O)NCCC(C)C)C2	-3	·	·	·	·
Cn1c(=O)c([N+](=O)[O-])c(-n2cnc3ccccc32)c2ccccc21	1	-13	-9	-8	8
O=C(c1ccc([N+](=O)[O-])cc1)N1CCN(C(=O)c2cccs2)CC1	-4	-10	-6	-5	50*
CCOC(=O)c1sc(NC(=O)c2ccc(S(=O)(=O)N(C)C)cc2)cc1C	-3	6	-2	-15	58*
CC1Oc2ccccc2N(CC(=O)NCC2CCCO2)C1=O (stereo not given)	-7	-14	-9	-5	2
CC1=C/C(=C\C=C(C#N)C#N)N(C)c2ccccc21	-3	44*	7	33*	21
NC(=O)CC(NC(=O)c1ccccc1)c1ccc(NC2CCCCC2)c([N+](=O)[O-])c1 (stereo not given)	-6	-21	·	-12	7
COc1ccc(CCn2c(=N)c(C(=O)NC3CCCCC3)cc3c(=O)n4ccccc4nc32)cc1	1	-25	7	-16	13
c1csc(-c2nc(NCC3CCCO3)c3ccccc3n2)c1 (stereo not given)	-12	-15	-3	-24	68*
C1CCC(C23CC4CC(CC(C4)C2)C3)NC1 (stereo not given)	-4	-4	-11	-6	15
C=CCOCCN(C)C1=NS(=O)(=O)c2cc([N+](=O)[O-])ccc21	-6	-5	-3	-3	72*
CCOC(=O)N1CCN(C(=O)c2ccc3c(=O)n(Cc4ccccc4OC)c(=S)[nH]c3c2)CC1	-2	-29	12	-5	15
Cc1onc(-c2ccccc2)c1NC(=O)N(CCC#N)Cc1cccs1	-2	2	-12	-11	7
COc1cc(/C=N/NC(=O)c2ccc(C)nc2)cc([N+](=O)[O-])c1O	0	-24	8	-16	43*

From PubChem
